This is a sample that favours compounds with a hit; in the whole collection about 1.5% have one here.
SIRT5 inh – inhibitors of human sirtuin-5 desuccinylase. actives 1.1% (n = 330,000). AID 652115. Q9NXA8. inhibition, % at 15 µM. Purified SirT5, succinyl-peptide AMC, trypsin-coupled fluorescence; in the data active = inhibition above about 15%
ERp5 inh – blocks human ERp5 reductase activity on insulin; Q15084; ERp5 insulin aggregation, absorbance 650 nm, 90 min; inhibition, % at 9.99 µM; actives 0.05% (n = 350,000); AID 651711;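 active = mean replicate inhibition above about 25%, with every replicate also reaching it, limit read from the data, passing the limit was not always enough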
INS-1E GSIS act – primary screen for activators of insulin secretion dependent on glucose, INS-1E cells, GLuc reporter luminescence. INS-1E GLuc reporter insulin secretion, 2-3 h. activation, % at 16.6 µM. actives 0.61% (n = 370,000);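 active = lowest replicate activation of at least 40%, so every replicate reaches that level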;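 note: 0% = median of neutral control wells and 100% = median of IBMX positive control wells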
S100A4 MyoIIA – blocks human S100A4 binding to myosin IIA peptide; S100A4/TAMRA-MyoIIA peptide fluorescence polarization; inhibition, % at 10.7 µM; actives 0.14% (n = 360,000); AID 652163;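 active = mean inhibition of at least 70% across replicates, with every replicate also reaching that level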
Target sequence (P26447 whole entry, looked up): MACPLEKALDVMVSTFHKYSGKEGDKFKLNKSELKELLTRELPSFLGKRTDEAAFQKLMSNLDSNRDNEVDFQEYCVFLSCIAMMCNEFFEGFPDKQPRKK
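Compound dosing: one dose per compound; test system: human S100A4 monomer with TAMRA-labelled myosin IIA peptide; probe or stimulus: TAMRA-labelled myosin IIA heavy-chain peptide probe, 5 nM; medium: HEPES buffer with Ca2+, pH 7.2; schedule: 5 min incubation before reading; benchmarks: neutral control DMSO, positive control TFP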
PDI turbidity – inhibitors of human protein disulfide isomerase | PDI insulin aggregation turbidity, A650, 90 min | actives 0.052% (n = 350,000) | inhibition, % at 10 µM | AID 588391 | P07237;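 active = mean inhibition across replicates of 30% or more, whatever share of single replicates reach that level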
Target sequence (P07237 whole entry, looked up): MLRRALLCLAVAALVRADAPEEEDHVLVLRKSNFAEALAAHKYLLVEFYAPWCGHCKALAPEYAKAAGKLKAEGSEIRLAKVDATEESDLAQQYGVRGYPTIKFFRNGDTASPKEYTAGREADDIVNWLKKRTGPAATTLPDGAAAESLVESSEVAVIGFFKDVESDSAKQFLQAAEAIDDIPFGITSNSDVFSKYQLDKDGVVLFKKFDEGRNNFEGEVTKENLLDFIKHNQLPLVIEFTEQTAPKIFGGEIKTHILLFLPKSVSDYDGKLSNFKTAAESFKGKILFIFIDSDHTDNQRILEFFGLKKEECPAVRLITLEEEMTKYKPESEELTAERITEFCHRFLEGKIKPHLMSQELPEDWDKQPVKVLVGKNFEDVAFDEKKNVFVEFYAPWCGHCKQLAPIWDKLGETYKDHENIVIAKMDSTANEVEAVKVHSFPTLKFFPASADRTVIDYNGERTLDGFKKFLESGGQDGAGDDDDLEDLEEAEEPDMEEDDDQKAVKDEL
Numbers without * were called inactive; nt = no result shown.

SMILES | SIRT5 inh | ERp5 inh | INS-1E GSIS act | S100A4 MyoIIA | PDI turbidity
CCOC(=O)c1cnc2c(cnn2C)c1Oc1ccc(OC)cc1 | -4.9 | 3.2 | 61.9* | -5.8 | -0.8
COc1ccc(S(=O)(=O)N2CCCCN3[C@H](CO)[C@H](c4ccc(C#CCC(C)C)cc4)[C@@H]3C2)cc1 | 16.3* | -5.8 | 2.9 | 0.7 | nt
COCC(=O)Nc1ccc2c(c1)[C@@H]1C[C@@H](CC(=O)N3CCOCC3)O[C@@H](CO)[C@@H]1O2 | -3.1 | -1.5 | 4.8 | 85.6* | nt
COc1ccc(CNC(=O)C[C@@H]2CC[C@@H](NC(=O)CN(C)C)[C@H](CO)O2)cc1 | 5.1 | 0.3 | 17.4 | -4.5 | nt
Cc1ccc(OCC(O)CN2CCN(c3ccccn3)CC2)c(C)c1 (stereo not drawn) | -0.1 | -1.0 | -11.3 | -1.6 | -1.3
Cc1cc(OCC(O)CNC(C)(C)C)ccc1Cl (stereo not drawn) | 20.6* | -6.4 | -3.0 | -2.5 | 2.3
COc1nc(-c2ccccc2)ccc1-c1noc(-c2ccco2)n1 | nt | nt | nt | nt | 5.5
C[C@@H]1CCCCO[C@H](CN(C)S(=O)(=O)c2ccc(Cl)cc2)[C@H](C)CN([C@H](C)CO)C(=O)c2cc(NS(=O)(=O)c3ccc(F)cc3)ccc2O1 | 20.3* | -0.7 | -1.5 | 1.6 | nt
COc1cccc(C(=O)OCCN2CCCCC2)c1 | nt | nt | nt | nt | -0.8
COc1ccc(NC(=O)N(C)C[C@@H]2OCc3ccccc3-c3c(n(C)c4ccccc34)C(=O)N([C@@H](C)CO)C[C@@H]2C)cc1 | 20.5* | -2.9 | -21.6 | -2.9 | nt
C[C@@H]1CN([C@H](C)CO)C(=O)c2cc(NS(=O)(=O)c3cccs3)ccc2O[C@@H](C)CCCCO[C@@H]1CN(C)Cc1ccc(C(F)(F)F)cc1 | 19.2* | 8.0 | -13.6 | -31.0 | nt
Cc1noc(C)c1NC(=O)Nc1cccc2c1O[C@H](CN(C)Cc1ccc(Oc3ccccc3)cc1)[C@@H](C)CN([C@H](C)CO)C2=O | -4.3 | 13.7 | -31.1 | 15.3 | nt
COCCNC(=O)C[C@@H]1CC[C@H]2[C@H](COc3ccc(NC(=O)c4cc(C)on4)cc3C(=O)N2C)O1 | 0.1 | -4.0 | 13.6 | 0.6 | nt
CSc1nc(N)n2nc(C(C)(C)C)cc2n1 | -4.2 | 2.3 | 54.1* | -8.9 | 14.1
C[C@@H]1CC2=C(C(=O)OC(C)(C)O2)[C@H](c2ccc(F)cc2)O1 | -3.5 | 9.2 | 56.2* | -0.8 | nt
COC(=O)c1ccc(OC)c(OC2CCCC2)c1 | -1.6 | 5.7 | 46.8* | -2.0 | -0.2
CN=C(Nc1cc(C)nn1-c1ccccc1)c1ccccc1F | 15.6* | 2.9 | -26.6 | -3.4 | 17.1
CCOC(=O)N1CCN(C(=O)CCn2nc(-c3ccccc3)ccc2=O)CC1 | -0.6 | -3.1 | 4.5 | 1.1 | -1.4
CCN1[C@H](C(=O)NCC2CC2)[C@@H](CO)[C@@H]2Cn3c(ccc(-c4ccccc4)c3=O)[C@@H]21 | 8.0 | -3.7 | -3.0 | 3.8 | nt
COc1ccc(-c2csc(NCc3ccco3)n2)cc1C | nt | nt | nt | nt | -2.7
C[C@H](CO)N1C[C@H](C)[C@H](CN(C)Cc2ccc(C(F)(F)F)cc2)Oc2c(NC(=O)c3nc4ccccc4s3)cccc2C1=O | 28.3* | -2.6 | -5.5 | -8.7 | nt
COCC(=O)Nc1ccc2c(c1)[C@@H]1C[C@@H](CC(=O)NCc3ccccc3OC)O[C@@H](CO)[C@@H]1O2 | 19.3* | nt | -6.0 | -1.0 | nt
CC(C)NC(=O)N(C)C[C@@H]1OCCCC[C@@H](C)Oc2ccc(NC(=O)CCCN(C)C)cc2C(=O)N([C@H](C)CO)C[C@H]1C | -0.8 | 5.5 | 3.5 | 4.1 | nt
COc1cc2ccc(C(C)=O)cc2cc1OC | -2.9 | -1.9 | 47.6* | -7.9 | -4.8
COc1cccc(-c2ccc3c(c2)[C@@H]2[C@@H](CCN2C(=O)NC2CCCC2)[C@@H](CO)N3C)c1 | 2.4 | 2.2 | -1.2 | 3.8 | nt
SMILES | SIRT5 inh | ERp5 inh | INS-1E GSIS act | S100A4 MyoIIA | PDI turbidity
C[C@@H]1CN([C@H](C)CO)C(=O)c2cc(NC(=O)Nc3ccc(F)cc3)ccc2O[C@@H](C)CCCCO[C@H]1CN(C)S(=O)(=O)c1cn(C)cn1 | -3.4 | -0.7 | 15.7 | 2.8 | nt
COc1ccc(NC(=O)N(C)C[C@H]2Oc3ccc(NC(=O)C4CC4)cc3CC(=O)N([C@H](C)CO)C[C@H]2C)cc1 | -5.8* | 0.0 | 6.4 | nt | nt
O=C(COC(=O)c1n[nH]c(=O)c2ccccc12)Nc1ccccc1 | 18.8* | 1.6 | 12.7 | -0.7 | -6.0
C/C=C1\COC(C(=O)NCc2ccncc2)(C(F)(F)F)C=C1C=C1CCCCC1 (stereo not drawn) | -2.5 | 2.6 | -40.7 | 0.8 | -3.2
CCOc1ncccc1C(=O)Nc1cccc(S(=O)(=O)NC2=NCCC2)c1 | 1.1 | 14.5 | 54.6* | -4.0 | -5.2
Cc1ccccc1C(=O)Nc1nnc(-c2ccc(C(C)(C)C)cc2)s1 | nt | nt | 137.0* | nt | -13.3
C[C@@H]1CN([C@H](C)CO)S(=O)(=O)c2ccc(-c3cccnc3)cc2O[C@H]1CN(C)Cc1cccnc1 | nt | nt | -1.1 | nt | nt
COc1cc2c(cc1NC(=O)c1ccc(C)c([N+](=O)[O-])c1)oc1ccccc12 | nt | nt | 53.3* | nt | -12.5
O=C1/C(=C\c2ccccc2)CN(C(=O)CCN2CCCCC2)C/C1=C/c1ccccc1 | -1.5 | -9.4 | -25.8 | -3.2 | 1.0
COc1cccc(CN(C)C[C@H]2OCc3ccccc3-c3ccccc3C(=O)N([C@@H](C)CO)C[C@H]2C)c1 | 8.2 | 9.0 | -16.4 | 3.7 | nt
C[C@@H]1CN([C@H](C)CO)S(=O)(=O)c2ccc(C#CC3CCCC3)cc2O[C@@H]1CN(C)C(=O)Cc1ccccc1 | 3.3 | 11.0 | -12.9 | 2.5 | nt
CN1C(=O)/C(=C/c2ccc3c(c2)OCO3)N=C1c1ccccc1 | nt | nt | 40.0* | nt | 6.2
CNc1nc(SCc2ccccc2)nc(N2CCOCC2)n1 | nt | nt | 49.7* | nt | -3.6
COc1ccc(CN(C)C[C@H]2Oc3ccc(NS(=O)(=O)c4ccccc4)cc3CC(=O)N([C@@H](C)CO)C[C@H]2C)cc1 | 0.3 | -3.3 | 6.8 | -0.5 | nt
COC(=O)C1=CN(Cc2ccc(OC)c(OC)c2)C=C(C(=O)OC)C1c1ccc(F)cc1 | 17.7* | 1.3 | nt | -2.1 | -2.1
Cc1ccc(/C(N)=N/OC(=O)Cc2cccc3ccccc23)cc1 | 6.9 | 1.8 | 8.5 | 4.3 | 18.3
O=C(C[C@@H]1C[C@H]2c3cc(NS(=O)(=O)c4ccccc4)ccc3O[C@H]2[C@@H](CO)O1)N1CCOCC1 | -1.0 | -2.3 | 17.2 | 111.1* | nt

Screening data: PubChem BioAssay, Broad Institute
